≈ marks a conversion by molar mass, not a printed value. One block for each molecule: values may come before it.
Experiments:
SK-OV-3 cells = assay: Confocal laser scanning microscopy of cellular uptake; type: cell-based, human; conditions: 10 μM, 1 h at 37 °C, Opti-MEM I, 488 nm excitation
Procedure, shortened: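 SK-OV-3 cells were seeded on coverslips in complete EMEM at 1 × 10⁵ cells/well and held at 50% confluency. Medium was replaced with fluorescein-labeled test peptide in Opti-MEM I reduced serum medium for 1 h at 37 °C. Cells were washed three times with PBS containing Ca/Mg and mounted. Imaging used 488 nm argon laser excitation and a 505–530 nm band-pass filter. FAM served as the comparison.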

E. coli (ATCC 35218) = assay: MIC used as basis of the time-kill studies; type: cell-based; conditions: Escherichia coli, ATCC35218
MRSA (ATCC 43300) = assay: MIC used as basis of the time-kill studies; type: cell-based; conditions: Staphylococcus aureus, ATCC43300|MRSA
[1] = test system: methicillin-resistant S. aureus (MRSA, ATCC 43300); assay: MIC by broth microdilution; type: cell-based; conditions: Staphylococcus aureus, ATCC43300|MRSA
Procedure, shortened: (§1)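 Cultures were grown overnight in tryptic soy broth at 37 °C, shaken at 175 rpm, then diluted from 1 × 10⁸ to 1 × 10⁵ CFU/mL. Peptides were 5 mM stocks in water, or in 50 mM NH₄HCO₃ for poorly soluble ones. Test compound was mixed 1:39 (v/v) with the suspension, serially 2-fold diluted and incubated statically overnight at 37 °C. MIC was the lowest concentration with no visible growth, in triplicate. Controls were tetracycline (MRSA) and tobramycin (P. aeruginosa).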

P. aeruginosa (PAO1) = assay: MIC by broth microdilution; type: cell-based; conditions: Pseudomonas aeruginosa
Procedure, shortened: as §1

intracellular fluorescence / localisation (CLSM) (SK-OV-3 cells): no significant fluorescence
Molecule: 5(6)-Carboxyfluorescein [FAM]

Molecule: CN(C)[C@@H]1C(O)=C(C(N)=O)C(=O)[C@@]2(O)C(O)=C3C(=O)c4c(O)cccc4[C@@](C)(O)[C@H]3C[C@@H]12 [tetracycline]
MIC (E. coli (ATCC 35218)): 2 µg/mL (≈ 4.5 µM)
MIC (MRSA (ATCC 43300)): 0.5 µg/mL (≈ 1.13 µM)
MIC [1]: 0.156 µg/mL (≈ 0.351 µM)

MIC (P. aeruginosa (PAO1)): 0.731 µg/mL (≈ 1.56 µM)
Molecule: NC[C@H]1O[C@H](O[C@H]2[C@H](O)[C@@H](O[C@H]3O[C@H](CO)[C@@H](O)[C@H](N)[C@H]3O)[C@H](N)C[C@@H]2N)[C@H](N)C[C@@H]1O [tobramycin]

— PMC4186684 (Molecular Pharmaceutics, 2014)
